Tests used:
Assay type in all cases: functional
A549 = experiment: Antiproliferative activity against human A549 cells by sulforhodamine B assay
How it was run: (§1)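 Cells in RPMI 1640 (25 mM HEPES, 2 mM L-glutamine, 10% heat-inactivated FBS, antibiotics) at 37 °C, 5% CO2. Seeded at 3–5 × 10³/well with graded concentrations, paclitaxel as assay control, for 72 h. TCA-fixed, stained with 0.04% SRB, dye dissolved in 10 mM Tris, A515 read. GI50 is the concentration halving absorbance versus untreated cells; three or more experiments.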

DU-145 = experiment: Antiproliferative activity against human DU145 cells by sulforhodamine B assay; how it was run: as §1
KB = experiment: Antiproliferative activity against human KB cells by sulforhodamine B assay; how it was run: as §1
[1] = Antiproliferative activity against multidrug-resistant P-gp expressing human KBVIN cells by sulforhodamine B assay
How it was run: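 Vincristine-resistant KB subline kept in 100 nM vincristine, then grown 7–10 days without it before testing. RPMI 1640 with 10% FBS, 37 °C, 5% CO2. 3–5 × 10³ cells/well exposed 72 h to a concentration series, paclitaxel as assay control. SRB staining after TCA fixation, A515 read. GI50 is the 50% absorbance reduction versus untreated cells; three or more experiments.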

[2] = Selectivity ratio of GI50 for human KB cells to GI50 for multidrug-resistant P-gp expressing human KBVIN cells
How it was run: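 Ratio of GI50 in parental KB to GI50 in P-gp-overexpressing KB-VIN. […] KB-VIN cells were grown 7–10 days without vincristine before the assay.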

Row | Structure (SMILES) | GI50 (A549) | GI50 (DU-145) | GI50 (KB) | GI50 [1] | RatioGI50 [2]
1 | CCN1C[C@]2(C)CC[C@H](O)[C@@]34C5C[C@@H]6[C@@H](OC)C[C@@](O)(C5[C@H]6O)[C@@H](CC23)C14 (stereo not given in full) [KARACOLINE] | > 20 µM | > 20 µM | > 20 µM | > 20 µM | >20
2 | C=C1[C@H]2C[C@H]3C4N5C[C@]6(C)CCC[C@]47[C@H]([C@H]2O)C3(CC5[C@H]67)[C@@H]1O [KOBUSINE] | > 20 µM | > 20 µM | > 20 µM | > 20 µM | >20
3 | CCN1C[C@]2(C)CC[C@H](OC)[C@@]34[C@@H]5C[C@H]6[C@H](OC)[C@@H]5[C@@]5(C[C@@H]6OC)OCO[C@@]5(C(=O)[C@H]23)[C@@H]14 [PACININE] | > 20 µM | > 20 µM | > 20 µM | > 20 µM | >20
4 | CC(=O)O[C@H]1C(=O)[C@@]2(C)[C@H]([C@H](OC(=O)c3ccccc3)[C@]3(O)C[C@H](OC(=O)[C@H](O)[C@@H](NC(=O)c4ccccc4)c4ccccc4)C(C)=C1C3(C)C)[C@]1(OC(C)=O)CO[C@@H]1C[C@@H]2O [PACLITAXEL] | 0.0071 µM | 0.0057 µM | 0.0064 µM | 0.95 µM | 0.0067
5 | C=C1[C@H]2C[C@H]3C4N5C[C@]6(C)CCC[C@]47[C@H]([C@H]2O)C3(C[C@]5(O)[C@H]67)[C@@H]1O [PSEUDOKOBUSINE] | > 20 µM | > 20 µM | > 20 µM | > 20 µM | >20
6 | CCN1C[C@]2(C)CC[C@H](OC)[C@@]34[C@@H]5C[C@H]6[C@H](O)[C@@H]5[C@@]5(C[C@@H]6OC)OCO[C@@]5(C(=O)[C@H]23)[C@@H]14 [YUNNADELPHININE] | > 20 µM | > 20 µM | > 20 µM | > 20 µM | >20
